Measured values collected from several papers.
Lines come from different studies, so protocols differ.
Observed: enzyme activity
Mode: inhibitor
FLT3: Receptor-type tyrosine-protein kinase FLT3 (FLT3, Homo sapiens, UniProt P36888)
FLT3 D835Y: Receptor-type tyrosine-protein kinase FLT3 (FLT3, Homo sapiens, UniProt P36888, D835Y)

The inhibition of `C=CC(=O)Nc1cc(Nc2nccc(Nc3cc(Cl)c(F)cc3C(C)(C)O)n2)c(OC)cc1N1CC[C@@H](N(C)C)C1` is reported as 16% (FLT3; 1 µM).
For `COc1cc2ncnc(Nc3ccc(Oc4ccccc4)c(C)c3C)c2cc1OC`, the inhibition was 2% (FLT3 D835Y; 1 µM).
For `Cn1cncc1C1=CN(c2ncnc3[nH]cnc23)CCS1`, the inhibition was 22.2% (FLT3; radiometric; 50 nM).
With `COc1cc(-c2cc(-c3ccc(N4CCNCC4)cc3)cnc2N)cc(OC)c1OC` the inhibition was 2% (FLT3 D835Y; 1 µM).
`CN(C)C1CCN(CC#Cc2nn(C3CCCC3)c3nc(NCc4ccccc4)ncc23)C1` (centres unmarked) gave an inhibition of 24% (FLT3; FRET; 1 µM).
With `COc1cc2ncnc(Nc3ccc(Oc4ccccc4)cc3C)c2cc1OC` the inhibition was 79% (FLT3; 1 µM).
The inhibition of `Cn1cnc(Br)c1C1=CN(c2ncnc3[nH]cnc23)CCS1` is reported as 16.8% (FLT3; radiometric; 50 nM).
`CS(=O)(=O)Nc1cccc(-c2csc(NC(=O)CSc3nc4nccnc4c(=O)n3CCc3ccccc3)n2)c1` has an inhibition of 8% (FLT3; 10 µM).
The inhibition of `CNc1cccc2cc(C(=O)Nc3ccc(C(=O)O)cc3)c(=O)[nH]c12` is reported as 0.73% (FLT3 D835Y; 10 µM).
For `CCOc1cc(-c2nncn2C)ccc1Nc1ncc2cc(C)nc(NCC(C)(C)C)c2n1`, the inhibition was 54% (FLT3; FRET; 1 µM).
`CNC(=O)c1ccccc1Nc1cc(Nc2ccc(N3CCOCC3)cc2OC)ncc1C(F)(F)F` gave an inhibition of > 50% (FLT3; 0.1 µM).
